Structures are written as SMILES. ≈ marks a conversion by molar mass, not a printed value. Calls of active or inactive are those of the source. The calls are words filed in the database; no cut-off is given here.

In experiment [1] the test system is Porphyromonas gingivalis. The experiment is described as follows: Antimicrobial activity against Porphyromonas gingivalis ATCC 33277 assessed as inhibition of biofilm formation after 48 hrs. In kind it is functional. The conditions noted are these: ATCC 33277, 48 h. The procedure, abridged:
(§1)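 A 24 h P. gingivalis culture in THB-HK was diluted to OD660 0.07 and mixed 1:1 with serial compound dilutions in THB-HK; untreated wells served as controls. Plates were held 48 h at 37 °C anaerobically and growth was read at A660. Washed biofilms were stained with 0.04% crystal violet for 15 min, eluted with 95% ethanol and read at A550. Triplicates; mean ± SD of two independent experiments.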

For experiment [2], the system named is Streptococcus mutans. The experiment is described as follows: Antimicrobial activity against Streptococcus mutans ATCC 25175 assessed as inhibition of biofilm formation after 48 hrs. In kind it is functional. To be noted: ATCC 25175, 48 h.
Experiment [3] deals with Porphyromonas gingivalis. The experiment is described as follows: Antimicrobial activity against Porphyromonas gingivalis ATCC 33277 assessed as bacterial growth at 125 ug/ml after 4 hrs by XTT assay relative to control. Type of experiment: functional. The conditions noted are these: in the assay text read “after 48 hrs by absorbance at 660 nm” for “after 4 hrs by XTT assay”. For orientation: Tetrazolium dyes change colour on reduction, which living cells bring about.

The test system of experiment [4] is Porphyromonas gingivalis. The experiment is described as follows: Antimicrobial activity against Porphyromonas gingivalis ATCC 33277 assessed as bacterial growth at 62.5 ug/ml after 4 hrs by XTT assay relative to control. Type of experiment: functional. The conditions noted are these: in the assay text read “after 48 hrs by absorbance at 660 nm” for “after 4 hrs by XTT assay”.

Experiment [5] relates to Porphyromonas gingivalis. The experiment is described as follows: Antimicrobial activity against Porphyromonas gingivalis ATCC 33277 assessed as bacterial growth at 31.2 ug/ml after 4 hrs by XTT assay relative to control. Type of experiment: functional. To be noted: in the assay text read “after 48 hrs by absorbance at 660 nm” for “after 4 hrs by XTT assay”.
Experiment [6] relates to Porphyromonas gingivalis. Kind of experiment: Antimicrobial activity against Porphyromonas gingivalis ATCC 33277 assessed as bacterial growth at 7.8 ug/ml after 4 hrs by XTT assay relative to control. Type of experiment: functional. In a few lines:
(§2)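 P. gingivalis biofilms were pre-grown for 48 h (24 h THB-HK culture diluted to OD660 0.07, 37 °C, anaerobic). They were then exposed to compound dilutions for 4 h at 37 °C under anaerobiosis. Viability was read by XTT reduction: fresh reagent of 12.5 parts XTT (1 mg/ml stock in PBS) to 1 part menadione (1 mM stock in acetone), 1 h at 37 °C, A490.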

Experiment [7] relates to Porphyromonas gingivalis. The experiment is described as follows: Antimicrobial activity against Porphyromonas gingivalis ATCC 33277 assessed as bacterial growth at 3.9 ug/ml after 4 hrs by XTT assay relative to control. In kind it is functional. In a few lines:
as §2

Experiment [8] has as its system Streptococcus mutans. Kind of experiment: Antimicrobial activity against Streptococcus mutans ATCC 25175 assessed as inhibition of biofilm formation at 3.9 ug/ml after 48 hrs. Type of experiment: functional, organism-based.
Experiment [9] has as its system Streptococcus mutans. The experiment is described as follows: Antimicrobial activity against Streptococcus mutans ATCC 25175 assessed as effect on bacterial growth after 4 hrs by XTT assay relative to control. In kind it is functional, organism-based.
Experiment [10] concerns Porphyromonas gingivalis. The experiment is described as follows: Antimicrobial activity against Porphyromonas gingivalis ATCC 33277 assessed as inhibition of biofilm formation at 31.3 ug/ml after 48 hrs. Type of experiment: functional. On the set-up: scale not given: the % may be the effect or the level left. The procedure, abridged:
as §1

Experiment [11] has as its system Porphyromonas gingivalis. Kind of experiment: Antimicrobial activity against Porphyromonas gingivalis ATCC 33277 assessed as bacterial growth at 15.6 ug/ml after 48 hrs by absorbance at 660 nm relative to control.
The subject of experiment [12] is Porphyromonas gingivalis. The experiment is described as follows: Antimicrobial activity against Porphyromonas gingivalis ATCC 33277 assessed as bacterial growth at 15.6 ug/ml after 4 hrs by XTT assay relative to control. To be noted: in the assay text read “after 48 hrs by absorbance at 660 nm” for “after 4 hrs by XTT assay”. Type of experiment: functional.
In experiment [13] the test system is Porphyromonas gingivalis. Kind of experiment: Antimicrobial activity against Porphyromonas gingivalis ATCC 33277 assessed as bacterial growth at 125 ug/ml after 48 hrs by absorbance at 660 nm relative to control.
Experiment [14] has as its system Porphyromonas gingivalis. Kind of experiment: Antimicrobial activity against Porphyromonas gingivalis ATCC 33277 assessed as bacterial growth at 62.5 ug/ml after 48 hrs by absorbance at 660 nm relative to control.
The test system of experiment [15] is Porphyromonas gingivalis. Kind of experiment: Antimicrobial activity against Porphyromonas gingivalis ATCC 33277 assessed as bacterial growth at 31.2 ug/ml after 48 hrs by absorbance at 660 nm relative to control.

For the compound `N=C(NCCCCCCNC(=N)NC(=N)Nc1ccc(Cl)cc1)NC(=N)Nc1ccc(Cl)cc1` [CHLORHEXIDINE], the MIC is 6 µM (≈ 3.03 µg/mL) with Porphyromonas gingivalis [1] and 3 µM (≈ 1.52 µg/mL) with Streptococcus mutans [2].

Regarding `COc1cc(/C=C/C(=O)O)ccc1OC/C=C(\C)CCC=C(C)C`, the Activity in the experiment with Porphyromonas gingivalis [3] was 13%; in the experiment on Porphyromonas gingivalis [4], 9%; in the experiment on Porphyromonas gingivalis [5], 15%; in the experiment on Porphyromonas gingivalis [6] it was 68%; in the experiment with Porphyromonas gingivalis [7], 81%; in the experiment with Porphyromonas gingivalis [10], 80%. The Activity in the experiment with Porphyromonas gingivalis [11] stood at 34%. Besides, the outcome in the experiment with Streptococcus mutans [8] was Active. Also, the outcome with Streptococcus mutans [9] was inactive.

Turning to `O=C1C=C(O)C(=O)c2ccccc21` [LAWSONE], the Activity is 79% in the experiment on Porphyromonas gingivalis [4]; 86% in the experiment with Porphyromonas gingivalis [5]; 92% in the experiment on Porphyromonas gingivalis [12]; 100% in the experiment with Porphyromonas gingivalis [6]; 103% with Porphyromonas gingivalis [7]; 49% with Porphyromonas gingivalis [13]. Also, the outcome in the experiment on Streptococcus mutans [9] was inactive.

In the case of `COC(=O)c1ccc(OC(=O)/C=C/c2ccc(OC/C=C(\C)CCC=C(C)C)c(OC)c2)c(OC)c1`, the Activity with Porphyromonas gingivalis [5] is given as 72%; with Porphyromonas gingivalis [12], 76%; in the experiment with Porphyromonas gingivalis [6], 87%; in the experiment with Porphyromonas gingivalis [7], 98%; with Porphyromonas gingivalis [13] it was 40%; with Porphyromonas gingivalis [14], 49%. Besides, the outcome in the experiment on Streptococcus mutans [9] was inactive.

`COc1cc(/C=C/C(=O)OC2=CC(=O)c3ccccc3C2=O)ccc1OC/C=C(\C)CCC=C(C)C`: the Activity was 17% in the experiment with Porphyromonas gingivalis [3]; 16% with Porphyromonas gingivalis [4]; 105% in the experiment with Porphyromonas gingivalis [12]; 124% with Porphyromonas gingivalis [6]; 110% in the experiment on Porphyromonas gingivalis [7]; 34% in the experiment on Porphyromonas gingivalis [15]. The result with Streptococcus mutans [9] was inactive.

Regarding `COc1cc(/C=C/C(=O)Oc2ccccc2OC)ccc1OC/C=C(\C)CCC=C(C)C`, the Activity is 32% in the experiment on Porphyromonas gingivalis [3]; 25% in the experiment on Porphyromonas gingivalis [4]; 28% in the experiment on Porphyromonas gingivalis [5]; 22% in the experiment with Porphyromonas gingivalis [12]; 25% in the experiment on Porphyromonas gingivalis [6]; 61% in the experiment on Porphyromonas gingivalis [7]. For the same compound, the outcome in the experiment with Streptococcus mutans [9] was inactive.

Regarding `Oc1ccc(O)cc1` [HYDROQUINONE], the Activity in the experiment on Porphyromonas gingivalis [4] turned out to be 13%; in the experiment on Porphyromonas gingivalis [5], 17%; with Porphyromonas gingivalis [12] it was 15%; in the experiment on Porphyromonas gingivalis [6], 27%; in the experiment on Porphyromonas gingivalis [7], 45%; in the experiment with Porphyromonas gingivalis [13], 14%. In the experiment with Streptococcus mutans [9], the outcome was inactive.

Values taken from ChEMBL document CHEMBL1141674, “Effects of 3-(4'-geranyloxy-3'-methoxyphenyl)-2-trans propenoic acid and its ester derivatives on biofilm formation by two oral pathogens, Porphyromonas gingivalis and Streptococcus mutans” (2008).
